# According to ChEMBL document CHEMBL1148356, “Synthesis and biological evaluation of 3-heterocyclyl-7,8,9,10-tetrahydro-(7,10-ethano)-1,2,4-triazolo[3,4-a]phthalazines and analogues as subtype-selective inverse agonists for the GABA(A)alpha5 benzodiazepine binding site” (J Med Chem, 2004):
# pEC50, pKi: −log10 of the molar value. Calls of active or inactive are those of the source. The calls are words filed in the database; no cut-off is given here.
# Legend:
# [1] = biological target: GABA-A receptor; alpha-1/beta-3/gamma-2 (Homo sapiens) (UniProt P14867+P18507+P28472); test: Percent change in electrophysiological response in Xenopus oocytes expressing Alpha1-beta3-gamma2 GABA-A receptor; type: functional, cell-based; conditions: Oocyte
# Method in brief: (§1)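 Two-electrode voltage clamp on Xenopus oocytes injected with human GABA-A subunit cDNAs, 24-72 h expression, perfused with modified Barth's medium at pH 7.5, clamped between -40 and -70 mV. The GABA EC20 was titrated against a 3 mM GABA maximum. […] Result is % change of control current, mean ± SE of ≥4 oocytes.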
# [2] = biological target: T1, GABA-A receptor; alpha-1/beta-3/gamma-2 (Homo sapiens, UniProt P14867+P18507+P28472); test: Binding affinity towards human alpha-1-beta-3-gamma-2 GABA-A receptor using [3H]Ro-151788 expressed in L(tk-) cells; type: cell-based
# T1 sequence (P14867 whole entry): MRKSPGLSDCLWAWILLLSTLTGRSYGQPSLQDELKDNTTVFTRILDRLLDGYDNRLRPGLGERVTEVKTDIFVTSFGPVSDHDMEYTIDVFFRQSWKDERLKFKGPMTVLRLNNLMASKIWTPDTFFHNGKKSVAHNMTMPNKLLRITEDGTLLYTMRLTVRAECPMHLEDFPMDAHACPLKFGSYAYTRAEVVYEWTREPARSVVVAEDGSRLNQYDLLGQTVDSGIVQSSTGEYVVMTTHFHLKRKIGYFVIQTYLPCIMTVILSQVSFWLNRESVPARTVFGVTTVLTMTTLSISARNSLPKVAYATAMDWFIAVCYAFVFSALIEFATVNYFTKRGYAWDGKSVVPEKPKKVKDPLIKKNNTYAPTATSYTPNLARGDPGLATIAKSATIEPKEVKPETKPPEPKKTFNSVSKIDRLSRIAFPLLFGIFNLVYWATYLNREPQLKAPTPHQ
# T1 sequence (P18507 whole entry): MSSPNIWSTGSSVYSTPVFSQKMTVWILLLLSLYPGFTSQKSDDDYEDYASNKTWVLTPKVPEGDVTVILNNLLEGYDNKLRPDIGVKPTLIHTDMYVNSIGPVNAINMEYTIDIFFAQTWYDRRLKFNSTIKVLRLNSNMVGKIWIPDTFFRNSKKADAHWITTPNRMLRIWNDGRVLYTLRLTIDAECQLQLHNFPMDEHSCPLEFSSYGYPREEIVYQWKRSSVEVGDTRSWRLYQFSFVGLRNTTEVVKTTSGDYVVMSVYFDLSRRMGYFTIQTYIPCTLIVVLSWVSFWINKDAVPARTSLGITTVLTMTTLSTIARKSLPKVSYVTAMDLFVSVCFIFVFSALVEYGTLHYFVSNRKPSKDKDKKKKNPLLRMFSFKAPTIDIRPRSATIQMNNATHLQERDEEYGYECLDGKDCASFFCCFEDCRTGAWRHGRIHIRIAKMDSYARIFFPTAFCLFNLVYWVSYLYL
# T1 sequence (P28472 whole entry): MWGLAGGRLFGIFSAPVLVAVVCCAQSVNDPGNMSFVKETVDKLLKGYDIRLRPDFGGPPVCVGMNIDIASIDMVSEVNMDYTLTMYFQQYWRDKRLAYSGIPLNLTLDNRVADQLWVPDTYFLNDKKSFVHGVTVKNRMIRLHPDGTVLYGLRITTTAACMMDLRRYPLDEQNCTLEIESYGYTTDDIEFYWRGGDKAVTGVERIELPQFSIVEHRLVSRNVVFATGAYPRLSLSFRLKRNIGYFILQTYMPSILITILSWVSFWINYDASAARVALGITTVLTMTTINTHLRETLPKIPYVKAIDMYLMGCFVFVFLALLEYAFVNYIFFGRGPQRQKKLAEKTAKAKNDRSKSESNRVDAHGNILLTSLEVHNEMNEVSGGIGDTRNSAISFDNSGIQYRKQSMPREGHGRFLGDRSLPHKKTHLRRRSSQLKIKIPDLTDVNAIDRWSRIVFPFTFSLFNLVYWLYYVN
# [3] = biological target: T2, GABA-A receptor; alpha-5/beta-3/gamma-2 (Homo sapiens, UniProt P18507+P28472+P31644); test: Effective concentration against human Alpha-5-beta-3-gamma-2 GABA-A receptor was determined; type: functional
# T2 sequence (P18507 whole entry): T1 sequence (P18507 whole entry)
# T2 sequence (P28472 whole entry): T1 sequence (P28472 whole entry)
# T2 sequence (P31644 whole entry): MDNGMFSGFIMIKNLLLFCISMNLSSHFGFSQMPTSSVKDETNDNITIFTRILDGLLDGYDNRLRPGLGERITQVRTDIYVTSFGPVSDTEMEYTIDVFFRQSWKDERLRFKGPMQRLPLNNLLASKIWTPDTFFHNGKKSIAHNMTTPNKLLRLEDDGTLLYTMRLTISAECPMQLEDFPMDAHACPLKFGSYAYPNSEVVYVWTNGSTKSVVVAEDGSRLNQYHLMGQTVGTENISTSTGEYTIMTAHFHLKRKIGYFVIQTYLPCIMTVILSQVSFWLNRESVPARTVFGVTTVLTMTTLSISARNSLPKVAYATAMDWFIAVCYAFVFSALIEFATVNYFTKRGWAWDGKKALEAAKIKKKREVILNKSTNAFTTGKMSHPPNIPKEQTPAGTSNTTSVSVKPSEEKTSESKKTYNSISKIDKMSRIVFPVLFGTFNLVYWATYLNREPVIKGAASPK
# Method in brief: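 Whole-cell patch clamp was run on Ltk- cells stably expressing human α5β3γ2s. Bath solution was NaCl/NaHCO3/glucose buffer, pH 7.2. Pipettes held 130 mM CsCl, 10 mM EGTA, 3 mM Mg-ATP, pH 7.3. Drug was applied by double-barreled pipette with an EC20 GABA concentration, and concentration–response data were fitted to a Hill equation for EC50. Values are mean ± SEM of at least five fitted curves, with at least five cells per point.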
# [4] = biological target: GABA-A receptor; alpha-3/beta-3/gamma-2 (Homo sapiens) (UniProt P18507+P28472+P34903); test: Percent maximum change in electrophysiological response in Xenopus oocytes expressing alpha-3-beta-3-gamma-2 GABA-A receptor; type: functional, cell-based; conditions: Oocyte; method in brief: as §1
# [5] = biological target: GABA-A receptor; alpha-2/beta-3/gamma-2 (Homo sapiens) (UniProt P18507+P28472+P47869); test: Percent maximum change in electrophysiological response in Xenopus oocytes expressing alpha-2-beta-3-gamma-2 GABA-A receptor; type: functional, cell-based; conditions: Oocyte; method in brief: as §1
# [6] = biological target: T3, GABA-A receptor; alpha-5/beta-3/gamma-2 (Homo sapiens) (UniProt P18507+P28472+P31644); test: Percent change in electrophysiological response in Xenopus oocytes expressing Alpha-5-beta-3-gamma-2 GABA-A receptor; type: functional, cell-based; conditions: Oocyte; method in brief: as §1
# [7] = biological target: T3, GABA-A receptor; alpha-5/beta-3/gamma-2 (Homo sapiens); test: Percent maximum change in electrophysiological response in Xenopus oocytes expressing alpha-5-beta-3-gamma-2 GABA-A receptor; type: functional, cell-based; conditions: Oocyte; method in brief: as §1
# [8] = biological target: T2, GABA-A receptor; alpha-5/beta-3/gamma-2; test: Binding affinity towards human alpha-5-beta-3-gamma-2 GABA-A receptor using [3H]Ro-151788 expressed in L(tk-) cells; type: cell-based
# [9] = biological target: GABA-A receptor; alpha-6/beta-3/gamma-2 (Homo sapiens, UniProt P18507+P28472+Q16445); test: Inhibition of [3H]Ro-151788 binding to human alpha-6-beta-3-gamma-2 GABA-A receptor expressed in L(tk-) cells; type: cell-based
# Rattus norvegicus = test: Tested for cognitive performance in rats in delayed matching-to-place version of water maze test at 1 mg/kg p.o.; Significant enhancement in performance; type: functional, organism-based; set-up: dose 1 mg/kg
# Chain of GABA-A receptor; alpha-6/beta-3/gamma-2 (Q16445 whole entry, one chain of several): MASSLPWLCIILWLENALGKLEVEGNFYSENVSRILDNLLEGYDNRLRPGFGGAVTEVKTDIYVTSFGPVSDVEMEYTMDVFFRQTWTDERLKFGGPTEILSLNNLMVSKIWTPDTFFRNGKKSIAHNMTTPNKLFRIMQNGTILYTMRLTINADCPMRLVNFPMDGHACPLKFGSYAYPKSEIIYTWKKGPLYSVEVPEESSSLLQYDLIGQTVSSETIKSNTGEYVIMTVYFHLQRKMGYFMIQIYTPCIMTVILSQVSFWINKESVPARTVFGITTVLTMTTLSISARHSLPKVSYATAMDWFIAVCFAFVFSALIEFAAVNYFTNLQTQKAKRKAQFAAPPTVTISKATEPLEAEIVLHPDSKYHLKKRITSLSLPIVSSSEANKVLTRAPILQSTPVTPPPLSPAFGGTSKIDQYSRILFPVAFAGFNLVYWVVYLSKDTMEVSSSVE
structure (smiles),measurement,setting,value
Cc1cc(-c2nnc3c4ccccc4c(OCc4ccccn4)nn23)no1,Efficacy,[1],-2%
same,pKi,[2],8.85
same,pEC50,[3],8.60
same,Efficacy,[4],-17%
same,Efficacy,[5],-7%
same,Efficacy,[6],-46%
same,Efficacy,[7],-45%
same,pKi,[8],9.10
same,pKi,[9],5.36
same,Activity,Rattus norvegicus,Active
